What was measured:
NCI-H23 = assay: Cytotoxicity against human NCI-H23 cells after 48 hrs by SRB assay; assay type: functional; conditions: NCI-H23, 48 h
ACHN = assay: Cytotoxicity against human ACHN cells after 48 hrs by SRB assay; assay type: functional
NCI-H322M = assay: Cytotoxicity against human NCI-H322M cells after 48 hrs by SRB assay; assay type: functional
SNB-19 = assay: Cytotoxicity against human SNB-19 cells after 48 hrs by SRB assay; assay type: functional; conditions: SNB-19, 48 h
BT-549 = assay: Cytotoxicity against human BT-549 cells after 48 hrs by SRB assay; assay type: functional; conditions: BT-549, 48 h
SK-MEL-5 = assay: Cytotoxicity against human SK-MEL-5 cells after 48 hrs by SRB assay; assay type: functional; conditions: SK-MEL-5, 48 h
[1] = Cytotoxicity against human Hs 578T cells after 48 hrs by SRB assay; assay type: functional
EKVX = assay: Cytotoxicity against human EKVX cells after 48 hrs by SRB assay; assay type: functional
Raji [2] = assay: Inhibition of TPA-induced EBV-early antigen activation in human Raji cells at 100 molar ratio relative to TPA; assay type: cell-based; design: scale not given: the % may be the effect or the level left; conditions: human gammaherpesvirus 4
CCRF-CEM = assay: Cytotoxicity against human CCRF-CEM cells after 48 hrs by SRB assay; assay type: functional
T47D = assay: Cytotoxicity against human T47D cells after 48 hrs by SRB assay; assay type: functional
How it was run: (§1)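 Tested in the NCI panel of 60 human tumour cell lines covering lung, colon, melanoma, renal, ovarian, breast and leukaemia. At least five concentrations were run in 10-fold dilutions starting from 10^-4 M. Exposure was continuous for 48 h. Growth or viability was estimated by sulforhodamine B protein staining, and GI50 values were reported.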

MDA-MB-231 = assay: Cytotoxicity against human MDA-MB-231 cells after 48 hrs by SRB assay; assay type: functional; conditions: MDA-MB-231, 48 h
NCI-H226 = assay: Cytotoxicity against human NCI-H226 cells after 48 hrs by SRB assay; assay type: functional; conditions: NCI-H226, 48 h
RXF 393 = assay: Cytotoxicity against human […] cells after 48 hrs by SRB assay; assay type: functional; conditions: RXF 393, 48 h
MCF7 = assay: Cytotoxicity against human MCF7 cells after 48 hrs by SRB assay; assay type: functional; conditions: MCF7, 48 h
IGROV-1 = assay: Cytotoxicity against human IGROV1 cells after 48 hrs by SRB assay; assay type: functional; conditions: IGROV-1, 48 h
786-0 = assay: Cytotoxicity against human 786-0 cells after 48 hrs by SRB assay; assay type: functional; conditions: 786-0, 48 h
SW-620 = assay: Cytotoxicity against human SW620 cells after 48 hrs by SRB assay; assay type: functional; conditions: SW-620, 48 h
PC-3 = assay: Cytotoxicity against human PC-3 cells after 48 hrs by SRB assay; assay type: functional; conditions: PC-3, 48 h
HOP-62 = assay: Cytotoxicity against human HOP-62 cells after 48 hrs by SRB assay; assay type: functional; conditions: HOP-62, 48 h
UACC-257 = assay: Cytotoxicity against human UACC-257 cells after 48 hrs by SRB assay; assay type: functional; conditions: UACC-257, 48 h; how it was run: as §1
[3] = Cytotoxicity against human HCT 116 cells after 48 hrs by SRB assay; assay type: functional; conditions: HCT-116, 48 h
[4] = Inhibition of TPA-induced EBV-early antigen activation in human Raji cells relative to TPA; assay type: cell-based, human gammaherpesvirus 4
MDA-MB-435 = assay: Cytotoxicity against human MDA-MB-435 cells after 48 hrs by SRB assay; assay type: functional; conditions: MDA-MB-435, 48 h
SF-268 = assay: Cytotoxicity against human SF-268 cells after 48 hrs by SRB assay; assay type: functional; conditions: SF-268, 48 h
Raji [5] = assay: Inhibition of TPA-induced EBV-early antigen activation in human Raji cells at 10 molar ratio relative to TPA; assay type: cell-based; design: scale not given: the % may be the effect or the level left; conditions: human gammaherpesvirus 4
K562 = assay: Cytotoxicity against human K-562 cells after 48 hrs by SRB assay; assay type: functional; conditions: K562, 48 h
UO-31 = assay: Cytotoxicity against human UO-31 cells after 48 hrs by SRB assay; assay type: functional; conditions: UO-31, 48 h; how it was run: as §1
LOX IMVI = assay: Cytotoxicity against human LOX IMVI cells after 48 hrs by SRB assay; assay type: functional
UACC-62 = assay: Cytotoxicity against human UACC-62 cells after 48 hrs by SRB assay; assay type: functional; conditions: UACC-62, 48 h; how it was run: as §1
OVCAR-8 = assay: Cytotoxicity against human OVCAR8 cells after 48 hrs by SRB assay; assay type: functional; conditions: OVCAR-8, 48 h
NCI-H522 = assay: Cytotoxicity against human NCI-H522 cells after 48 hrs by SRB assay; assay type: functional; conditions: NCI-H522, 48 h
U-251 = assay: Cytotoxicity against human U251 cells after 48 hrs by SRB assay; assay type: functional; conditions: U-251, 48 h; how it was run: as §1
[6] = Cytotoxicity against human Raji cells assessed as cell viability at 100 molar ratio; assay type: cell-based; conditions: read-out: Activity
How it was run: (§2)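 Raji cells were treated with 32 pmol TPA to induce EBV early antigen activation. The test agent was added at 10, 100, 500 or 1000 mol ratio relative to TPA, and Raji cell viability was measured alongside EA activation.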

[7] = Cytotoxicity against human Raji cells assessed as cell viability at 10 molar ratio; assay type: cell-based; conditions: read-out: Activity; how it was run: as §2
SK-MEL-2 = assay: Cytotoxicity against human SK-MEL-2 cells after 48 hrs by SRB assay; assay type: functional; conditions: SK-MEL-2, 48 h
SN12C = assay: Cytotoxicity against human SN12C cells after 48 hrs by SRB assay; assay type: functional
HCT-15 = assay: Cytotoxicity against human HCT-15 cells after 48 hrs by SRB assay; assay type: functional; conditions: HCT-15, 48 h
NCI/ADR-RES = assay: Cytotoxicity against human NCI/ADR-RES cells after 48 hrs by SRB assay; assay type: functional
Raji [8] = assay: Inhibition of TPA-induced EBV-early antigen activation in human Raji cells at 1000 molar ratio relative to TPA; assay type: cell-based; design: scale not given: the % may be the effect or the level left; conditions: human gammaherpesvirus 4
[9] = Cytotoxicity against human SK MEL28 cells after 48 hrs by SRB assay; assay type: functional; conditions: SK-MEL-28, 48 h
A549 = assay: Cytotoxicity against human A549 cells after 48 hrs by SRB assay; assay type: functional; conditions: A549, 48 h
HL-60 = assay: Cytotoxicity against human HL-60 cells after 48 hrs by SRB assay; assay type: functional; conditions: HL-60, 48 h
HCC 2998 = assay: Cytotoxicity against human HCC2998 cells after 48 hrs by SRB assay; assay type: functional; conditions: HCC 2998, 48 h
Raji [10] = assay: Inhibition of TPA-induced EBV-early antigen activation in human Raji cells at 500 molar ratio relative to TPA; assay type: cell-based; design: scale not given: the % may be the effect or the level left; conditions: human gammaherpesvirus 4
Malme-3M = assay: Cytotoxicity against human MALME-3M cells after 48 hrs by SRB assay; assay type: functional
[11] = Cytotoxicity against human Raji cells assessed as cell viability at 500 molar ratio; assay type: cell-based; conditions: read-out: Activity; how it was run: as §2
[12] = Cytotoxicity against human Raji cells assessed as cell viability at 1000 molar ratio; assay type: cell-based; conditions: read-out: Activity; how it was run: as §2
TK-10 = assay: Cytotoxicity against human TK-10 cells after 48 hrs by SRB assay; assay type: functional; conditions: TK-10, 48 h; how it was run: as §1
NCI-H460 = assay: Cytotoxicity against human NCI-H460 cells after 48 hrs by SRB assay; assay type: functional; conditions: NCI-H460, 48 h
CAKI-1 = assay: Cytotoxicity against human Caki-1 cells after 48 hrs by SRB assay; assay type: functional; conditions: CAKI-1, 48 h
COLO 205 = assay: Cytotoxicity against human COLO205 cells after 48 hrs by SRB assay; assay type: functional; conditions: COLO 205, 48 h
KM12 = assay: Cytotoxicity against human KM12 cells after 48 hrs by SRB assay; assay type: functional; conditions: KM12, 48 h
OVCAR-5 = assay: Cytotoxicity against human OVCAR5 cells after 48 hrs by SRB assay; assay type: functional; conditions: OVCAR-5, 48 h
MOLT-4 = assay: Cytotoxicity against human MOLT-4 cells after 48 hrs by SRB assay; assay type: functional; conditions: MOLT-4, 48 h
OVCAR-3 = assay: Cytotoxicity against human OVCAR-3 cells after 48 hrs by SRB assay; assay type: functional; conditions: OVCAR-3, 48 h
HT-29 = assay: Cytotoxicity against human HT-29 cells after 48 hrs by SRB assay; assay type: functional; conditions: HT-29, 48 h

With `COC(=O)[C@H]1O[C@@H](O[C@H]2CC[C@]3(C)[C@H]4CC=C5[C@@H]6CC(C)(C)CC[C@]6(C(=O)O)CC[C@@]5(C)[C@]4(C)CC[C@H]3C2(C)C)[C@H](O)[C@@H](O[C@@H]2O[C@H](CO)[C@H](O)[C@H](O)[C@H]2O)[C@@H]1O` as the compound, how does the GI50 (NCI-H23) read?
Its GI50 is 6.46 µM.

And the GI50 (ACHN)?
Its GI50 is 5.99 µM.

And the GI50 (NCI-H322M)?
Its GI50 is 7.59 µM.

What about the GI50 (SNB-19) of the same compound?
The GI50 was 6.82 µM.

And the GI50 (BT-549)?
The GI50 was 6.93 µM.

And the GI50 (SK-MEL-5)?
The GI50 was 6.14 µM.

And the GI50 [1]?
The GI50 was 8.77 µM.

And the GI50 (EKVX)?
Its GI50 is 6.59 µM.

What about the Activity (Raji [2]) of the same compound?
The Activity was 71.2%.

And the GI50 (CCRF-CEM)?
The GI50 was 5.79 µM.

And the GI50 (T47D)?
Its GI50 is 8.16 µM.

What about the GI50 (MDA-MB-231) of the same compound?
Its GI50 is 7.28 µM.

And the GI50 (NCI-H226)?
Its GI50 is 6.18 µM.

And the GI50 (RXF 393)?
The GI50 was 11.3 µM.

What about the GI50 (MCF7) of the same compound?
The GI50 was 9.93 µM.

What about the GI50 (IGROV-1) of the same compound?
The GI50 was 20.1 µM.

And the GI50 (786-0)?
The GI50 was 6.36 µM.

And the GI50 (SW-620)?
The GI50 was 7.28 µM.

And the GI50 (PC-3)?
The GI50 was 6.43 µM.

What about the GI50 (HOP-62) of the same compound?
Its GI50 is 6.21 µM.

What about the GI50 (UACC-257) of the same compound?
The GI50 was 6.89 µM.

And the GI50 [3]?
Its GI50 is 6.39 µM.

And the IC50 [4]?
Its IC50 is 479 molar ratio.

And the GI50 (MDA-MB-435)?
The GI50 was 13.3 µM.

What about the GI50 (SF-268) of the same compound?
The GI50 was 7.56 µM.

What about the Activity (Raji [5]) of the same compound?
The Activity was 100%.

And the GI50 (K562)?
Its GI50 is 8.17 µM.

What about the GI50 (UO-31) of the same compound?
Its GI50 is 33.3 µM.

And the GI50 (LOX IMVI)?
The GI50 was 6.27 µM.

And the GI50 (UACC-62)?
The GI50 was 6.23 µM.

And the GI50 (OVCAR-8)?
The GI50 was 9.96 µM.

What about the GI50 (NCI-H522) of the same compound?
Its GI50 is 10.5 µM.

And the GI50 (U-251)?
Its GI50 is 6.08 µM.

What about the viability at 100 molar ratio [6] of the same compound?
The viability at 100 molar ratio was > 80%.

What about the viability at 10 molar ratio [7] of the same compound?
The viability at 10 molar ratio was > 80%.

What about the GI50 (SK-MEL-2) of the same compound?
Its GI50 is 11.9 µM.

What about the GI50 (SN12C) of the same compound?
The GI50 was 6.34 µM.

What about the GI50 (HCT-15) of the same compound?
The GI50 was 6.57 µM.

What about the GI50 (NCI/ADR-RES) of the same compound?
The GI50 was 7.24 µM.

What about the Activity (Raji [8]) of the same compound?
The Activity was 10%.

What about the GI50 [9] of the same compound?
The GI50 was 10.2 µM.

What about the GI50 (A549) of the same compound?
Its GI50 is 7.22 µM.

What about the GI50 (HL-60) of the same compound?
The GI50 was 6.92 µM.

What about the GI50 (HCC 2998) of the same compound?
The GI50 was 7.14 µM.

And the Activity (Raji [10])?
The Activity was 47.2%.

And the GI50 (Malme-3M)?
The GI50 was 6.22 µM.

And the viability at 500 molar ratio [11]?
Its viability at 500 molar ratio is > 80%.

What about the viability at 1000 molar ratio [12] of the same compound?
The viability at 1000 molar ratio was 70%.

What about the GI50 (TK-10) of the same compound?
The GI50 was 7.22 µM.

What about the GI50 (NCI-H460) of the same compound?
Its GI50 is 11.5 µM.

And the GI50 (CAKI-1)?
Its GI50 is 12.2 µM.

And the GI50 (COLO 205)?
The GI50 was 8.64 µM.

What about the GI50 (KM12) of the same compound?
Its GI50 is 8.83 µM.

What about the GI50 (OVCAR-5) of the same compound?
The GI50 was 7.31 µM.

And the GI50 (MOLT-4)?
Its GI50 is 2.17 µM.

What about the GI50 (OVCAR-3) of the same compound?
Its GI50 is 13.9 µM.

And the GI50 (HT-29)?
Its GI50 is 12.4 µM.
